Experimental data taken from ChEMBL document CHEMBL1123024, “5,6-Diaryl-2,3-dihydroimidazo[2,1-b]thiazoles: a new class of immunoregulatory antiinflammatory agents” (1985).

Experiments:
Rattus norvegicus [1] = experiment: The compound was tested for percent change in nonimmune L16 inflammatory lesions in rat adjuvant-induced arthritis at 50 mg/kg; type: functional
Summary of the method: (§1)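 Male Wistar rats received 0.75 mg M. butyricum in paraffin oil intradermally into the left hindpaw. Compounds were given daily po in 0.5% tragacanth from the injection day for 17 days, skipping days 4, 5, 11 and 12. Leg volumes were read by mercury displacement: left leg on day 3, both legs on day 16. Eight treated rats vs 16 vehicle controls; Student's t test. ED25 is the dose giving a 25% volume decrease, from at least three doses, with 95% limits by Fieller's theorem.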

Mus musculus [2] = species: Mus musculus; experiment: Immunoregulatory activity against oxazolone induced mouse contact sensitivity was evaluated as percent change; type: functional
Summary of the method: (§2)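 Male C57B1/6 mice were sensitized with 0.1 mL of 5% oxazolone in absolute ethanol on the clipped abdomen. At 45 h the left hind leg was challenged with 5% oxazolone. Compound was given po in 0.5% tragacanth. Edema was read plethysmographically 24 h later as left minus right leg volume. Six mice vs eight controls; Student's t test.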

Rattus norvegicus [3] = experiment: The compound was tested for percent change in immune R16 inflammatory lesions in rat adjuvant-induced arthritis at 50 mg/kg; type: functional; summary of the method: as §1
Rattus norvegicus [4] = experiment: The compound was tested for percent change in nonimmune L3 inflammatory lesions in rat adjuvant-induced arthritis at 50 mg/kg; type: functional; summary of the method: as §1
Mus musculus [5] = species: Mus musculus; experiment: Immunoregulatory activity against mouse contact sensitivity was evaluated as percent change; type: functional; summary of the method: as §2
Rattus norvegicus [6] = experiment: Percent change in nonimmune L16 inflammatory lesions in rat adjuvant-induced arthritis at 50 mg/kg; type: functional; summary of the method: as §1
Rattus norvegicus [7] = experiment: Percent change in immune R16 inflammatory lesions in rat adjuvant-induced arthritis at 50 mg/kg; type: functional; summary of the method: as §1
Rattus norvegicus [8] = experiment: Percent change in nonimmune L3 inflammatory lesions in rat adjuvant-induced arthritis at 50 mg/kg; type: functional; summary of the method: as §1
Rattus norvegicus [9] = experiment: Compound was tested by carrageenan -induced paw edema for percent change in paw volume of control sham operated rats at 50 mg/kg.; type: functional
Summary of the method: (§3)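 Normal, adrenalectomized or sham-operated Lewis rats were dosed po in 0.5% tragacanth, hydrated. 1 h later paw volume was read, then […] of 1% carrageenan in 0.9% saline was injected into the right hindpaw plantar surface. Volume was re-read at 3 h. Percent change, treated vs control; Student's t test.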

Rattus norvegicus [10] = species: Rattus norvegicus; experiment: Inhibition of immune R16 inflammatory lesions was measured.; activity value ranges from 0.17 - 1.73; type: functional; summary of the method: as §1
Rattus norvegicus [11] = experiment: Compound was tested by carrageenan -induced paw edema for percent change in paw volume of control sham operated rats; type: functional; summary of the method: as §3
Rattus norvegicus [12] = experiment: Compound was tested by carrageenan -induced paw edema for percent change in paw volume on treated vs. control adrenalectomized rats; type: functional; summary of the method: as §3
Rattus norvegicus [13] = species: Rattus norvegicus; experiment: Inhibition of primary nonimmune L3 inflammatory lesions was measured.; type: functional; summary of the method: as §1
Rattus norvegicus [14] = species: Rattus norvegicus; experiment: Inhibition of secondary nonimmune L16 inflammatory lesions was measured; activity value ranges from 0.19 - 0.79; type: functional; summary of the method: as §1
Mus musculus [15] = experiment: Change in paw edema in oxazolone -induced arthritic mice at 5 mg/kg
Mus musculus [16] = experiment: Change in paw edema in methotrexate-suppressed oxazolone -induced contact sensitivity in mice at 5 mg/kg; % change was not statistically significant; type: functional
Rattus norvegicus [17] = experiment: The compound was tested for percent change in immune R16 inflammatory lesions in rat adjuvant-induced arthritis at 50 mg/kg; the % change was Not Significant; type: functional; summary of the method: as §1
Rattus norvegicus [18] = experiment: Compound was tested by carrageenan -induced paw edema for percent change in paw volume of control sham operated rats at 100 mg/kg.; type: functional; summary of the method: as §3
Mus musculus [19] = experiment: Immunoregulatory activity against oxazolone induced mouse contact sensitivity was evaluated as percent change at a dose of 10 mg/kg; type: functional; summary of the method: as §2
Rattus norvegicus [20] = experiment: Compound was tested by carrageenan -induced paw edema for percent change in paw volume of control sham operated rats at 50 mg/kg; the % change was Not statistically significant; type: functional; summary of the method: as §3
Mus musculus [21] = species: Mus musculus; experiment: Immunoregulatory activity against oxazolone induced mouse contact sensitivity was evaluated as percent change; the % change in Not statistically Significant; type: functional; summary of the method: as §2
Rattus norvegicus [22] = experiment: Compound was tested by carrageenan -induced paw edema for percent change in paw volume of control in adrenalectomized operated rats at 50 mg/kg.; type: functional; summary of the method: as §3
Mus musculus [23] = experiment: Change in paw edema in oxazolone -induced arthritic mice at 50 mg/kg.
Rattus norvegicus [24] = experiment: Change in 7S hemagglutinination titers in adjuvant-induced arthritic rats at 50 mg/kg.; type: functional
Rattus norvegicus [25] = experiment: Change in 19S hemagglutinination titers in adjuvant-induced arthritic rats at 50 mg/kg.; type: functional
Rattus norvegicus [26] = species: Rattus norvegicus; experiment: Inhibition of immune, R16 inflammatory lesions was measured; type: functional; summary of the method: as §1
Rattus norvegicus [27] = species: Rattus norvegicus; experiment: Inhibition of primary nonimmune, L3 inflammatory lesions was measured; type: functional; summary of the method: as §1
Mus musculus [28] = experiment: Change in paw edema in methotrexate-suppressed oxazolone -induced contact sensitivity in mice at 50 mg/kg.; type: functional
Rattus norvegicus [29] = species: Rattus norvegicus; experiment: Inhibition of secondary nonimmune, L16 inflammatory lesions was measured; type: functional; summary of the method: as §1

COc1ccc(-c2c(-c3ccc(F)cc3)nc3n2CC[S+]3[O-])cc1 (configuration not stated)
Change (Rattus norvegicus [1]): -39% | Change (Mus musculus [2]): 65% | Change (Rattus norvegicus [3]): -39% | Change (Rattus norvegicus [4]): -35%

CSc1ccc(-c2nc3n(c2-c2ccc(SC)cc2)CCS3)cc1
Change (Mus musculus [5]): 73% | Change (Rattus norvegicus [6]): -36% | Change (Rattus norvegicus [7]): -38% | Change (Rattus norvegicus [8]): -25% | Change (Rattus norvegicus [9]): -33%

COc1ccc(-c2nc(C(F)(F)F)[nH]c2-c2ccc(OC)cc2)cc1 [FLUMIZOLE]
ED25 (Rattus norvegicus [10]): 0.78 mg/kg | Change (Rattus norvegicus [11]): -48% | Change (Rattus norvegicus [12]): -47% | ED25 (Rattus norvegicus [13]): 11 mg/kg | ED25 (Rattus norvegicus [14]): 0.45 mg/kg | Change (Mus musculus [15]): -28% | Change (Mus musculus [16]): 3%

COc1ccc(-c2nc3n(c2-c2ccc(OC)cc2)CCS3(=O)=O)cc1
Change (Rattus norvegicus [1]): -12% | Change (Mus musculus [2]): 95% | Change (Rattus norvegicus [4]): -11% | Change (Rattus norvegicus [17]): -7%

FC(F)(F)c1ccc(-c2nc3n(c2-c2ccc(C(F)(F)F)cc2)CCS3)cc1
Change (Mus musculus [5]): 89% | Change (Rattus norvegicus [6]): 12% | Change (Rattus norvegicus [7]): 1% | Change (Rattus norvegicus [8]): 0% | Change (Rattus norvegicus [18]): 4%

COc1cccc(-c2nc3n(c2-c2cccc(OC)c2)CCS3)c1
Change (Mus musculus [5]): 166% | Change (Rattus norvegicus [6]): -4% | Change (Rattus norvegicus [7]): -16% | Change (Rattus norvegicus [8]): 0% | Change (Rattus norvegicus [18]): -3%

COc1ccc(-c2nc3n(c2-c2ccc(OC)cc2)CC[S+]3[O-])cc1 (configuration not stated)
Change (Rattus norvegicus [1]): -29% | Change (Rattus norvegicus [3]): -32% | Change (Rattus norvegicus [4]): -24% | Change (Mus musculus [19]): 76%

C[S+]([O-])c1ccc(-c2nc3n(c2-c2ccc([S+](C)[O-])cc2)CC[S+]3[O-])cc1 (configuration not stated)
Change (Rattus norvegicus [20]): 10% | Change (Rattus norvegicus [1]): -44% | Change (Rattus norvegicus [3]): -47% | Change (Rattus norvegicus [4]): -27% | Change (Mus musculus [21]): 38%

c1ccc(-c2nc3n(c2-c2ccccc2)CCS3)cc1
Change (Rattus norvegicus [6]): -4% | Change (Rattus norvegicus [7]): -4% | Change (Rattus norvegicus [8]): -12% | Change (Rattus norvegicus [18]): -7% | Change (Rattus norvegicus [9]): -9%

COc1ccc(-c2nc3n(c2-c2ccc(OC)cc2)CCS3)cc1
Change (Rattus norvegicus [22]): -58% | Change (Mus musculus [23]): 211% | Change (Mus musculus [5]): 211% | Change (Rattus norvegicus [6]): -34% | Change (Rattus norvegicus [7]): -21% | Change (Rattus norvegicus [24]): -3.7% | Change (Rattus norvegicus [25]): 1.2% | Change (Rattus norvegicus [8]): -24% | ED25 (Rattus norvegicus [26]): 24.4 mg/kg | Change (Rattus norvegicus [9]): -63% | ED25 (Rattus norvegicus [27]): 32.9 mg/kg | Change (Mus musculus [28]): 156% | ED25 (Rattus norvegicus [29]): 18.7 mg/kg

CC(C)(C)C(=O)Nc1ccc(-c2nc3n(c2-c2ccc(NC(=O)C(C)(C)C)cc2)CCS3)cc1
Change (Mus musculus [5]): 15% | Change (Rattus norvegicus [6]): -3% | Change (Rattus norvegicus [7]): -1% | Change (Rattus norvegicus [8]): -4%

CCN(C(C)=O)c1ccc(-c2nc3n(c2-c2ccc(N(CC)C(C)=O)cc2)CCS3)cc1
Change (Mus musculus [5]): 43% | Change (Rattus norvegicus [6]): -1% | Change (Rattus norvegicus [7]): -10% | Change (Rattus norvegicus [8]): -4%

CC(=O)Oc1ccc(-c2nc3n(c2-c2ccc(OC(C)=O)cc2)CCS3)cc1
Change (Mus musculus [5]): 101% | Change (Rattus norvegicus [6]): -12% | Change (Rattus norvegicus [7]): -17% | Change (Rattus norvegicus [8]): -16%

Cc1ccc(-c2nc3n(c2-c2ccc(C)cc2)CCS3)cc1
Change (Mus musculus [5]): 86% | Change (Rattus norvegicus [6]): 0% | Change (Rattus norvegicus [7]): -7% | Change (Rattus norvegicus [8]): -6%

CC(=O)Nc1ccc(-c2nc3n(c2-c2ccc(NC(C)=O)cc2)CCS3)cc1
Change (Rattus norvegicus [3]): 12% | Change (Mus musculus [5]): 78% | Change (Rattus norvegicus [6]): -1% | Change (Rattus norvegicus [8]): 3%
